One block for each compound: values may come before it. Activity calls are given as the source filed them. The rule behind the calls is not given here.
Experiments:
[1] = target: T1, Tyrosinase (Homo sapiens) (UniProt P14679); assay: Binding affinity to human tyrosinase at 50 uM at pH 6.8 by enzymatic assay
T1 sequence (whole entry): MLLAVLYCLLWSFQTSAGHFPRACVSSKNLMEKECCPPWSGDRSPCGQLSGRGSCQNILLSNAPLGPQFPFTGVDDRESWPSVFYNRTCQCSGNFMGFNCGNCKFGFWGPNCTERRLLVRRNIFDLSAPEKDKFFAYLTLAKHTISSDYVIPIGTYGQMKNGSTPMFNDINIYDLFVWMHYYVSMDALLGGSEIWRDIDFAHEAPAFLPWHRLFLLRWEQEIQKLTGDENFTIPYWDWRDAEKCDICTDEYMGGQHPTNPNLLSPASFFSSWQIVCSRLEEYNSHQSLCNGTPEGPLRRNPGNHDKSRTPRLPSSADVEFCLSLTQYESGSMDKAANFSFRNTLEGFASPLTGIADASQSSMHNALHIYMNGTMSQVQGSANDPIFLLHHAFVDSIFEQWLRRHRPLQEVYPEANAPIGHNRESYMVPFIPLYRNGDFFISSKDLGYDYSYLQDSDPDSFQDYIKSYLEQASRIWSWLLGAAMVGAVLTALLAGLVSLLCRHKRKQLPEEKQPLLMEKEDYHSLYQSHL
In short: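 Human tyrosinase intramelanosomal domain (residues 19–456), 200 nM, with 1 mM L-DOPA and 4 mM MBTH in PBS pH 6.8 with 1% DMSO at 25 °C. Dopaquinone-MBTH absorbance at 490–510 nm is recorded over 10 min, in duplicate, and the OD–time slope is taken by linear regression. Single-point tests use a fixed 50 µM inhibitor. IC50 comes from fitting the slope against inhibitor concentration.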

[2] = target: 5,6-dihydroxyindole-2-carboxylic acid oxidase (Homo sapiens) (UniProt P17643); assay: Binding affinity to human tyrosinase related protein 1 up to 10 uM by fluorescence polarization analysis; settings: dose microM <=10
In short: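 hTYRP1 intramelanosomal domain (residues 25–471) is serially diluted 1:1 and incubated with 50 nM fluorescein-conjugated ligand in PBS pH 7.4. Fluorescence anisotropy is read in triplicate and anisotropy values are fitted against protein concentration.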

[3] = target: T1, Tyrosinase (Homo sapiens); assay: Binding affinity to human tyrosinase up to 100 uM by ELISA; settings: dose microM <=100
In short: (§1)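 Wells are coated overnight at 4 °C with 100 nM hTYR or hTYRP1 in PBS and blocked with 4% milk-PBS for 30–45 min. A serial dilution of fluorescein-ligand conjugate is added for 45 min in the dark. Detection uses 200 nM anti-fluorescein IgG, then protein A-HRP (1:1000), each for 45 min with washes between. Absorbance is read at 450 and 620 nm, and values are fitted.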

[4] = target: 5,6-dihydroxyindole-2-carboxylic acid oxidase (Homo sapiens) (UniProt P17643); assay: Binding affinity to human tyrosinase related protein 1 expressed in mouse B16F10 cells at 10 uM by fluorophore based flow cytometry assay; settings: B16-F10
[5] = target: 5,6-dihydroxyindole-2-carboxylic acid oxidase (Homo sapiens) (UniProt P17643); assay: Binding affinity to human tyrosinase related protein 1 up to 100 uM by ELISA; settings: dose microM <=100; in short: as §1
[6] = target: T1, Tyrosinase (Homo sapiens); assay: Binding affinity to human tyrosinase expressed in mouse B16F10 cells at 10 uM by fluorophore based flow cytometry assay; settings: B16-F10

5,6-dihydroxyindole-2-carboxylic acid oxidase (Homo sapiens), sequence (P17643 whole entry, the tested form may be a part): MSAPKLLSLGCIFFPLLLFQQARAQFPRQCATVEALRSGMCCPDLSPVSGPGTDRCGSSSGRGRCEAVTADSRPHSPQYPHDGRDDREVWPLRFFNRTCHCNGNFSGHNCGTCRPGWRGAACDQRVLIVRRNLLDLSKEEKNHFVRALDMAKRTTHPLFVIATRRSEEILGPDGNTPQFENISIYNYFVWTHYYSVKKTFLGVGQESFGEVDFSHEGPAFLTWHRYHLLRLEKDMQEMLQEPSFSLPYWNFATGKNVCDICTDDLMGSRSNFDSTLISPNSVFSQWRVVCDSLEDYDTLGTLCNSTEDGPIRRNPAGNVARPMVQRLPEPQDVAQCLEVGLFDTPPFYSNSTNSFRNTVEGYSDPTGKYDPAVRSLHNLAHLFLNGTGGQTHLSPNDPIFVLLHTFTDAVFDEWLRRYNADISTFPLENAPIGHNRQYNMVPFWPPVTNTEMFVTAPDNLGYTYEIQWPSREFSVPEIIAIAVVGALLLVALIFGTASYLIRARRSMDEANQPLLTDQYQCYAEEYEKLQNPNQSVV

Activity [1]: Active
Structure (SMILES): CN(C)c1ccc(CC(=O)N[C@@H](CCC(N)=O)C(=O)N2CCCN(c3ccc(F)cc3)CC2)cc1

Activity [2]: Active
Structure (SMILES): CN(C)c1ccc(CC(=O)N[C@@H](CCC(=O)NCCCCC(NC(=S)Nc2cccc3c2C(=O)OC32c3ccc(O)cc3Oc3cc(O)ccc32)C(=O)O)C(=O)NCc2ccccc2N2CCCC2)cc1 (stereo not given in full)

Activity [1]: Active
Structure (SMILES): CN(C)c1ccc(CC(=O)N[C@H](CCC(N)=O)C(=O)NCc2ccccc2N2CCCC2)cc1

Activity [1]: Active
Structure (SMILES): CN(C)c1ccc(CC(=O)N[C@@H](CCC(N)=O)C(=O)NCc2cccc(N3CCOCC3)c2)cc1

Activity [2]: Active
Structure (SMILES): CN(C)c1ccc(CC(=O)N[C@H](CCC(=O)NCCCCC(NC(=S)Nc2cccc3c2C(=O)OC32c3ccc(O)cc3Oc3cc(O)ccc32)C(=O)O)C(=O)NCc2ccccc2N2CCCC2)cc1 (stereo not given in full)

Activity [3]: Active
Activity [4]: Active
Activity [5]: Active
Activity [6]: Active
Structure (SMILES): N=C(N)NCCC[C@@H](NC(=O)[C@@H](CC(=O)O)NC(=O)[C@H](CCCCNC(=O)CCCCCNC(=O)CCCCn1cc(CCCC(=O)Nc2nc(-c3ccc(O)cc3O)cs2)nn1)NC(=O)CCCCCNC(=O)CCCCn1cc(CCCC(=O)Nc2nc(-c3ccc(O)cc3O)cs2)nn1)C(=O)N[C@H](CC(=O)O)C(=O)NCCCCCC(=O)NC(CSC1CC(=O)N(c2ccc3c(c2)C(=O)OC32c3ccc(O)cc3Oc3cc(O)ccc32)C1=O)C(=O)O (single isomer, unassigned)

Activity [3]: Active
Activity [4]: Active
Activity [5]: Active
Activity [6]: Active
Structure (SMILES): N=C(N)NCCC[C@@H](NC(=O)[C@@H](CC(=O)O)NC(=O)[C@H](CCCCNC(=O)[C@H](CCCCNC(=O)CCCCCNC(=O)CCCCn1cc(CCCC(=O)Nc2nc(-c3ccc(O)cc3O)cs2)nn1)NC(=O)CCCCCNC(=O)CCCCn1cc(CCCC(=O)Nc2nc(-c3ccc(O)cc3O)cs2)nn1)NC(=O)[C@H](CCCCNC(=O)CCCCCNC(=O)CCCCn1cc(CCCC(=O)Nc2nc(-c3ccc(O)cc3O)cs2)nn1)NC(=O)CCCCCNC(=O)CCCCn1cc(CCCC(=O)Nc2nc(-c3ccc(O)cc3O)cs2)nn1)C(=O)N[C@H](CC(=O)O)C(=O)NCCCCCC(=O)N[C@@H](CSC1CC(=O)N(c2ccc3c(c2)C(=O)OC32c3ccc(O)cc3Oc3cc(O)ccc32)C1=O)C(=O)O (stereo not given in full)

Activity [1]: Active
Structure (SMILES): CN(C)c1ccc(CC(=O)N[C@H](CCC(N)=O)C(=O)NCc2cccc(N3CCOCC3)c2)cc1

Activity [1]: Active
Structure (SMILES): CN(C)c1ccc(CC(=O)N[C@H](CCC(N)=O)C(=O)N2CCCN(c3ccc(F)cc3)CC2)cc1

Activity [3]: Active
Activity [4]: Active
Activity [5]: Active
Activity [6]: Active
Structure (SMILES): N=C(N)NCCC[C@@H](NC(=O)[C@@H](CC(=O)O)NC(=O)CCCCn1cc(CCCC(=O)Nc2nc(-c3ccc(O)cc3O)cs2)nn1)C(=O)N[C@H](CC(=O)O)C(=O)NCCCCCC(=O)NC(CSC1CC(=O)N(c2ccc3c(c2)C(=O)OC32c3ccc(O)cc3Oc3cc(O)ccc32)C1=O)C(=O)O (single isomer, unassigned)

Activity [1]: Active
Structure (SMILES): CN(C)c1ccc(CC(=O)N[C@@H](CCC(N)=O)C(=O)NCc2ccccc2N2CCCC2)cc1

Reference: ChEMBL document CHEMBL4732017, “Discovery, affinity maturation and multimerization of small molecule ligands against human tyrosinase and tyrosinase-related protein 1” (RSC Med Chem, 2021)
